Data: ChEMBL document CHEMBL1817593, “C5'-Alkyl Substitution Effects on Digitoxigenin α-l-Glycoside Cancer Cytotoxicity” (ACS Med Chem Lett, 2011)

Columns and labels:
Assay type in all cases: functional
MDA-MB-435 [1] = experiment: Cytotoxicity against human MDA-MB-435 breast cancer cells after 48 hrs by sulforhodamine B assay; conditions: MDA-MB-435, 48 h
K562 = experiment: Cytotoxicity against human K562 cells after 48 hrs by sulforhodamine B assay; conditions: K562, 48 h
BT-549 = experiment: Cytotoxicity against human BT549 cells after 48 hrs by sulforhodamine B assay; conditions: BT-549, 48 h
U-251 = experiment: Cytotoxicity against human U251 cells after 48 hrs by sulforhodamine B assay; conditions: U-251, 48 h
NCI-H460 [2] = experiment: Cytotoxicity against human NCI-H460 cells after 48 hrs by sulforhodamine B assay; conditions: NCI-H460, 48 h
Hs-578T = experiment: Cytotoxicity against human Hs578T cells after 48 hrs by sulforhodamine B assay
LOX IMVI = experiment: Cytotoxicity against human LOXIMVI cells after 48 hrs by sulforhodamine B assay
NCI-H460 [3] = experiment: Cytotoxicity against human NCI-H460 cells assessed as cell death in serum free medium at 100 nM after 12 hrs by Hoechst 33342/propidium iodide staining based fluorescence microscopy
Summary of the method: (§1)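 NCI-H460 human lung cancer cells exposed 12 h to 10 nM–10 μM drug, including a 50 nM single-concentration test. Nuclei were stained with Hoechst 33342 and necrotic cells with propidium iodide. Apoptotic cells were scored by condensed or fragmented blue nuclei and necrotic cells by red PI staining. Total cell death (apoptosis plus necrosis) was recorded; N = 6.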

OVCAR-8 = experiment: Cytotoxicity against human OVCAR8 cells after 48 hrs by sulforhodamine B assay; conditions: OVCAR-8, 48 h
SF-295 = experiment: Cytotoxicity against human SF295 cells after 48 hrs by sulforhodamine B assay; conditions: SF-295, 48 h
MOLT-4 = experiment: Cytotoxicity against human MOLT4 cells after 48 hrs by sulforhodamine B assay; conditions: MOLT-4, 48 h
NCI-H460 [4] = experiment: Cytotoxicity against human NCI-H460 cells assessed as cell viability at 25 nM after 48 hrs by MTT assay; conditions: NCI-H460, 48 h, read-out: Activity
Summary of the method: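 Viability of NCI-H460 cells was measured by MTT (mitochondrial enzymatic activity) after 48 h exposure, within a dose series spanning 1 nM–10 μM. N = 9, analysed by two-way ANOVA.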

HOP-62 = experiment: Cytotoxicity against human HOP62 cells after 48 hrs by sulforhodamine B assay; conditions: HOP-62, 48 h
NCI-H460 [5] = experiment: Growth inhibition of human NCI-H460 cells after 48 hrs by MTT assay
Summary of the method: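 NCI-H460 viability measured by MTT (mitochondrial enzymatic activity) after 48 h exposure at 1 nM to 10 μM. GI50 derived from dose-response curves, with N = 9 and two-way ANOVA. Values are the mean of three independent experiments with duplicate determinations.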

SF-539 = experiment: Cytotoxicity against human SF539 cells after 48 hrs by sulforhodamine B assay; conditions: SF-539, 48 h
MDA-MB-435 [6] = experiment: Cytotoxicity against human MDA-MB-435 melanoma cells after 48 hrs by sulforhodamine B assay; conditions: MDA-MB-435, 48 h
786-0 = experiment: Cytotoxicity against human 786-0 cells after 48 hrs by sulforhodamine B assay; conditions: 786-0, 48 h
COLO 205 = experiment: Cytotoxicity against human COLO205 cells after 48 hrs by sulforhodamine B assay; conditions: COLO 205, 48 h
Malme-3M = experiment: Cytotoxicity against human MALME-3M cells after 48 hrs by sulforhodamine B assay
A498 = experiment: Cytotoxicity against human A498 cells after 48 hrs by sulforhodamine B assay; conditions: A498, 48 h
NCI/ADR-RES = experiment: Cytotoxicity against human NCI/ADR-RES cells after 48 hrs by sulforhodamine B assay
UO-31 = experiment: Cytotoxicity against human UO31 cells after 48 hrs by sulforhodamine B assay; conditions: UO-31, 48 h
NCI-H23 = experiment: Cytotoxicity against human NCI-H23 cells after 48 hrs by sulforhodamine B assay; conditions: NCI-H23, 48 h
OVCAR-4 = experiment: Cytotoxicity against human OVCAR4 cells after 48 hrs by sulforhodamine B assay; conditions: OVCAR-4, 48 h
NCI-H460 [7] = experiment: Cytotoxicity against human NCI-H460 cells assessed as cell death in serum free medium at 75 nM after 12 hrs by Hoechst 33342/propidium iodide staining based fluorescence microscopy; summary of the method: as §1
CCRF-CEM = experiment: Cytotoxicity against human CCRF-CEM cells after 48 hrs by sulforhodamine B assay
HOP-92 = experiment: Cytotoxicity against human HOP92 cells after 48 hrs by sulforhodamine B assay; conditions: HOP-92, 48 h
A549 = experiment: Cytotoxicity against human A549/ATCC cells after 48 hrs by sulforhodamine B assay; conditions: A549, 48 h
M14 = experiment: Cytotoxicity against human M14 cells after 48 hrs by sulforhodamine B assay; conditions: M14, 48 h
NCI-H322M = experiment: Cytotoxicity against human NCI-H322M cells after 48 hrs by sulforhodamine B assay
EKVX = experiment: Cytotoxicity against human EKVX cells after 48 hrs by sulforhodamine B assay
NCI-H460 [8] = experiment: Induction of apoptosis in human NCI-H460 cells in serum free medium at 50 nM after 12 hrs by Hoechst 33342/propidium iodide staining based fluorescence microscopy
Summary of the method: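 NCI-H460 cells exposed to a single 50 nM concentration for 12 h. Cells stained with Hoechst 33342 and propidium iodide. Blue cells with condensed or fragmented nuclei were scored as apoptotic and red, ruptured cells as necrotic. Result given as % apoptotic cell death; N = 6, one-way ANOVA.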

NCI-H226 = experiment: Cytotoxicity against human NCI-H226 cells after 48 hrs by sulforhodamine B assay; conditions: NCI-H226, 48 h
SR = experiment: Cytotoxicity against human SR cells after 48 hrs by sulforhodamine B assay
HL-60(TB) = experiment: Cytotoxicity against human HL-60(TB) cells after 48 hrs by sulforhodamine B assay; conditions: HL-60, 48 h
SF-268 = experiment: Cytotoxicity against human SF268 cells after 48 hrs by sulforhodamine B assay; conditions: SF-268, 48 h
NCI-H460 [9] = experiment: Cytotoxicity against human NCI-H460 cells assessed as cell death in serum free medium at 50 nM after 12 hrs by Hoechst 33342/propidium iodide staining based fluorescence microscopy; summary of the method: as §1
SK-MEL-5 = experiment: Cytotoxicity against human SK-MEL-5 cells after 48 hrs by sulforhodamine B assay; conditions: SK-MEL-5, 48 h
SNB-19 = experiment: Cytotoxicity against human SNB19 cells after 48 hrs by sulforhodamine B assay; conditions: SNB-19, 48 h
T47D = experiment: Cytotoxicity against human T47D cells after 48 hrs by sulforhodamine B assay

## CC(C)C[C@@H]1O[C@@H](O[C@H]2CC[C@@]3(C)[C@H](CC[C@@H]4[C@@H]3CC[C@]3(C)[C@@H](C5=CC(=O)OC5)CC[C@]43O)C2)CC[C@H]1O
MDA-MB-435 [1]
  GI50: 149 nM
K562
  GI50: 26.9 nM
BT-549
  GI50: 22.5 nM
U-251
  GI50: 39.7 nM
NCI-H460 [2]
  GI50: 20.9 nM
Hs-578T
  GI50: 7.5 nM
LOX IMVI
  GI50: 27.2 nM
NCI-H460 [3]
  Activity: 17.69%
OVCAR-8
  GI50: 29.6 nM
SF-295
  GI50: 24.9 nM
MOLT-4
  GI50: 13.1 nM
NCI-H460 [4]
  viability at 0.025 µM: 36.6%
HOP-62
  GI50: 23.1 nM
NCI-H460 [5]
  GI50: Dose-dependent effect
NCI-H460 [5]; NCI-H460, 48 h
  GI50: 8 nM
SF-539
  GI50: 23.8 nM
MDA-MB-435 [6]
  GI50: 35.1 nM
786-0
  GI50: 23.3 nM
COLO 205
  GI50: 170 nM
Malme-3M
  GI50: 25.7 nM
A498
  GI50: 27 nM
NCI/ADR-RES
  GI50: 26.9 nM
UO-31
  GI50: 27.7 nM
NCI-H23
  GI50: 25.7 nM
OVCAR-4
  GI50: 85.5 nM
NCI-H460 [7]
  Activity: 15%
CCRF-CEM
  GI50: 28.5 nM
HOP-92
  GI50: 74.2 nM
A549
  GI50: 13.4 nM
M14
  GI50: 67.2 nM
NCI-H322M
  GI50: 42.5 nM
EKVX
  GI50: 31.7 nM
NCI-H460 [8]
  Activity: 9.2821%
NCI-H226
  GI50: 95.9 nM
SR
  GI50: 23 nM
HL-60(TB)
  GI50: 18.3 nM
SF-268
  GI50: 26.3 nM
NCI-H460 [9]
  Activity: 13.06%
SK-MEL-5
  GI50: 27.7 nM
SNB-19
  GI50: 58.9 nM
T47D
  GI50: 36.2 nM

## CC(C)[C@@H]1O[C@@H](O[C@H]2CC[C@@]3(C)[C@H](CC[C@@H]4[C@@H]3CC[C@]3(C)[C@@H](C5=CC(=O)OC5)CC[C@]43O)C2)CC[C@H]1O
MDA-MB-435 [1]
  GI50: 150 nM
K562
  GI50: 47 nM
BT-549
  GI50: 20.7 nM
U-251
  GI50: 82.9 nM
NCI-H460 [2]
  GI50: 21.7 nM
Hs-578T
  GI50: 13.6 nM
LOX IMVI
  GI50: 26.9 nM
NCI-H460 [3]
  Activity: 18.89%
OVCAR-8
  GI50: 56.2 nM
SF-295
  GI50: 28.6 nM
MOLT-4
  GI50: 16.9 nM
NCI-H460 [4]
  viability at 0.025 µM: 30.1%
HOP-62
  GI50: 31.1 nM
NCI-H460 [5]
  GI50: Dose-dependent effect
NCI-H460 [5]; NCI-H460, 48 h
  GI50: 8 nM
SF-539
  GI50: 27.6 nM
MDA-MB-435 [6]
  GI50: 82.8 nM
786-0
  GI50: 26.8 nM
COLO 205
  GI50: 207 nM
Malme-3M
  GI50: 63.6 nM
A498
  GI50: 90.1 nM
NCI/ADR-RES
  GI50: 31.5 nM
UO-31
  GI50: 23.4 nM
NCI-H23
  GI50: 29.4 nM
OVCAR-4
  GI50: 123 nM
NCI-H460 [7]
  Activity: 16.05%
CCRF-CEM
  GI50: 33.1 nM
HOP-92
  GI50: 79.8 nM
A549
  GI50: 17.7 nM
M14
  GI50: 93.4 nM
NCI-H322M
  GI50: 77.4 nM
EKVX
  GI50: 31.9 nM
NCI-H460 [8]
  Activity: 11.993%
NCI-H226
  GI50: 119 nM
SR
  GI50: 37.2 nM
HL-60(TB)
  GI50: 14.3 nM
SF-268
  GI50: 26.3 nM
NCI-H460 [9]
  Activity: 14.48%
SK-MEL-5
  GI50: 22.6 nM
SNB-19
  GI50: 185 nM
T47D
  GI50: 95.9 nM
